Records with an inconclusive call do not appear.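 The calls were made as follows, unless noted: active = viability increase at or above a cutoff of the median across tested compounds plus 3 SD (cut at about 8.5% in these data, passing the limit was not always enough); inconclusive = some gains above the cutoff, reason not given; inactive = the rest.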
Tests used:
[1] = S. cerevisiae growth inhibition in permissive medium (OD615), pilot counter-assay for S. cerevisiae lifespan shortening project, permissive growth control (AID 705;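 active = growth inhibition above 25% in both replicates, a cutoff set 3 SD above the mean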); settings: OD615, 24 h, at 10 µM, active compounds read high
Method in brief: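 System: Engineered DeaD yeast | Buffer or medium: SC raffinose/galactose permissive medium | Doses: 10 µM single dose, 0.25% DMSO | Times: 24 h exposure, 30 °C | Measured by: OD615 turbidity read | Read-out: Yeast growth inhibition indicated by reduced 24 h OD615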

[2] = S. cerevisiae growth inhibition in restrictive medium, OD615, pilot screen, restrictive growth control, yeast lifespan reduction project (AID 706;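 active = growth inhibition above a set limit, 3 SD over mean compound inhibition, in both replicates, cut at about 43% in these data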;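 also: modified DeaD lifespan yeast strain shifted to restrictive glucose medium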); settings: OD615, 48 h, at 10 µM, active compounds read high
Method in brief: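 Assay system: engineered S. cerevisiae DeaD strain; Buffer or medium: CSMM-D glucose medium; Dosing: 10 µM compound, 0.25% DMSO; Times: cell pre-growth 4 h, compound exposure 48 h, 30 °C; Detection: absorbance (optical density) measured at 615 nm.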

[3] = doxorubicin toxicity protection in MRP-1 cells – H69AR cells, CellTiter-Glo, duplicate, MRP-1 activator project, pilot screen (AID 807); settings: H69AR viability with doxorubicin, CellTiter-Glo luminescence; at 10 µM; active compounds read high;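 also: compound pretreatment 18-22 h then 72 h combined with doxorubicin; 0% = doxorubicin alone and 100% = vehicle without doxorubicin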
[4] = viability of HCT116 without oncogenic beta-catenin – human colon tumor cells, pilot screen (AID 823;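 active = cell viability at or below a set limit in both duplicate runs, the limit being the all-compound median minus 4 SD, cut at about 23% in these data, passing the limit was not always enough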;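 also: 0% = wells killed by 20 µM Hyamine and 100% = untreated DMSO cell wells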); settings: HCT116 beta-catenin knockout viability, CellTiter-Glo, 60 h; at 10 µM; active compounds read low
[5] = viability of PTEN-null HCT116 cells – cell-based, HCT116 clonal line, CellTiter-Glo, pilot screen (AID 824;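 active = viability at or below 27.92% in each of two runs, the all-compound median minus 4 SD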;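 also: 0% = 20 µM Hyamine control and 100% = vehicle cell control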); settings: HCT116 PTEN-deleted viability, 60 h, at 10 µM, active compounds read low
[6] = RAM pathway blockade in budding yeast – dse1pr::URA3 reporter, 5-FOA selection, pilot screen (AID 869;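 active = inhibition over a set limit, the all-compound mean plus 3 SD, in both replicate runs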;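 also: 0% = DMSO wells with no growth and 100% = 10 µM 1-NA-PP1 with full growth; RAM network block rescues cells from 5-FOA so hits raise OD615 growth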); settings: S. cerevisiae dse1pr::URA3 5-FOA growth, OD615, 2 d; at 10 µM; active compounds read high; strain carries analog-sensitive mutant Cbk1 kinase
[7] = RAM signaling pathway blockade in yeast – S. cerevisiae, Pdr1DBD-CYC8 efflux-inhibited sensitized strain, primary screen (AID 1298;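 active = RAM network inhibition above 8.4% in each of two replicates, 3 SD over the compound average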;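 also: 0% = DMSO untreated cells without growth and 100% = 10 µM 1-NA-PP1 full growth; higher means more yeast growth rescued from 5-FOA killing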); settings: S. cerevisiae cbk1-as DSE1-URA3 strain, 5-FOA growth OD615, 2 d; at 50 µM; active compounds read high

NC(=O)SCC(=O)Nc1ccc(Cl)c(Cl)c1
inactive: growth inhibition [1] -0.33% | growth inhibition [2] 4.16% | viability increase [3] -7.83% | viability [4] 38% | viability [5] 42.8% | inhibition [6] 2.52% | RAM network inhibition [7] 4.56%

COc1ccc(N2C(=O)C3CCCN3C2c2cccc(OC)c2)cc1 (configuration not stated)
inactive: growth inhibition [1] 2.15% | growth inhibition [2] -0.935% | viability increase [3] -1.99% | viability [4] 98.9% | viability [5] 104% | inhibition [6] 1.75% | RAM network inhibition [7] -1.67%

COc1ccc(C(=O)Nc2cccc(C(C)=O)c2)cc1S(=O)(=O)N1CCOCC1
inactive: growth inhibition [1] -23.9% | growth inhibition [2] -18.5% | viability increase [3] -1.76% | viability [4] 92% | viability [5] 96% | inhibition [6] 2.08% | RAM network inhibition [7] 2.08%

O=C(Nc1ccc2c(c1)OCO2)C(c1ccccc1)N1CCCCC1 (configuration not stated)
inactive: growth inhibition [1] -3.12% | growth inhibition [2] 0.37% | viability increase [3] -1.69% | viability [4] 80.6% | viability [5] 93.2% | inhibition [6] 1.16% | RAM network inhibition [7] 2.51%

CC(NC(=O)c1ccco1)C(c1cccs1)N1CCOCC1 (configuration not stated)
inactive: growth inhibition [1] -6.95% | growth inhibition [2] 7.38% | viability increase [3] -2.37% | viability [4] 101% | viability [5] 99.5% | inhibition [6] 0.88% | RAM network inhibition [7] 1.38%

O=C(NCc1ccco1)c1cnccn1
inactive: growth inhibition [1] 3.99% | growth inhibition [2] 5.22% | viability increase [3] -2.25% | viability [4] 98.7% | viability [5] 101% | inhibition [6] 2.81% | RAM network inhibition [7] -0.25%

CC1CCc2nn(CC(=O)NC3CCCC(C)C3C)cc2C1 (configuration not stated)
inactive: growth inhibition [1] -6.6% | growth inhibition [2] -6.19% | viability increase [3] 1.67% | viability [4] 97.5% | viability [5] 85.3% | inhibition [6] -0.3% | RAM network inhibition [7] 1.94%

COc1ccc(N2C(=O)CC(NCc3cccc(F)c3)C2=O)cc1 (configuration not stated)
inactive: growth inhibition [1] -6.89% | growth inhibition [2] -3.85% | viability increase [3] -0.75% | viability [4] 99.3% | viability [5] 98% | inhibition [6] 0.82% | RAM network inhibition [7] 5.38%

CC(=O)Nc1nonc1-c1nc2ccccc2n1Cc1nnc(C)o1
inactive: growth inhibition [1] 3.66% | growth inhibition [2] 2.84% | viability increase [3] -3.32% | viability [4] 99.7% | viability [5] 97.1% | inhibition [6] 2.09% | RAM network inhibition [7] 1.99%

O=C(O)C1CC=CCC1C(=O)Nc1cccc(Cl)c1Cl (configuration not stated)
inactive: growth inhibition [1] -8.95% | growth inhibition [2] -11.1% | viability increase [3] -1.82% | viability [4] 99.6% | viability [5] 101% | inhibition [6] 3.07% | RAM network inhibition [7] 0.21%

C/C(=C\C(=O)c1ccc(C)cc1)Nc1cccc(O)c1
inactive: growth inhibition [1] 4.13% | growth inhibition [2] -2.96% | viability increase [3] -4.74% | viability [4] 99.2% | viability [5] 92.8% | inhibition [6] 2.13% | RAM network inhibition [7] -0.26%

CC(c1ccccc1)C(CC(=O)O)C(=O)NC1CCCCC1 (configuration not stated)
inactive: growth inhibition [1] -12.4% | growth inhibition [2] -1.39% | viability increase [3] -0.07% | viability [4] 98.2% | viability [5] 103% | inhibition [6] 1.54% | RAM network inhibition [7] 1.1%

COc1cccc(-c2nc(C(N)=O)c3[nH]c(=O)n(-c4cccc(Cl)c4)c3n2)c1OC
inactive: growth inhibition [1] -21.4% | growth inhibition [2] -28.5% | viability increase [3] -4.45% | viability [4] 75.5% | viability [5] 72.5% | inhibition [6] 4.14% | RAM network inhibition [7] 3.65%

Cc1cc(C)cc(OCC(O)CN2C(=O)NC(C)(C)C2=O)c1 (configuration not stated)
inactive: growth inhibition [1] 2.01% | growth inhibition [2] 2.59% | viability increase [3] 0.13% | viability [4] 108% | viability [5] 103% | inhibition [6] -0.255% | RAM network inhibition [7] 2.26%

CCN(CC)CCN=C1CCCc2ccccc2N1
inactive: growth inhibition [1] -1.96% | growth inhibition [2] 5.53% | viability increase [3] -2.11% | viability [4] 86.9% | viability [5] 87% | inhibition [6] 2.3% | RAM network inhibition [7] 0.67%

O=C(CSc1nnc2sc3ccccc3n12)NCc1ccc2c(c1)OCO2
inactive: growth inhibition [1] 1.77% | growth inhibition [2] 20.7% | viability increase [3] -1.52% | viability [4] 104% | viability [5] 101% | inhibition [6] 0.245% | RAM network inhibition [7] 4.54%

Cc1[nH]n(-c2ccccc2)c(=O)c1S(=O)(=O)c1ccccc1
inactive: growth inhibition [1] -0.29% | growth inhibition [2] -3.15% | viability increase [3] 0.62% | viability [4] 102% | viability [5] 98.7% | inhibition [6] 0.08% | RAM network inhibition [7] 2.99%

O=C(Cc1cccs1)Nc1nnc(-c2ccncc2)s1
inactive: growth inhibition [1] -0.91% | growth inhibition [2] 3.21% | viability increase [3] 2.53% | viability [4] 108% | viability [5] 98.8% | inhibition [6] 0.38% | RAM network inhibition [7] 0.83%

N#CCc1ccc(NS(=O)(=O)c2ccc(N3CCCC3=O)cc2)cc1
inactive: growth inhibition [1] -10.7% | growth inhibition [2] -7.71% | viability increase [3] -0.69% | viability [4] 89.8% | viability [5] 88% | inhibition [6] 2.58% | RAM network inhibition [7] 0.32%

Cc1ccccc1Cn1c(CN2CCN(C(=O)c3ccco3)CC2)nc2c1c(=O)n(C)c(=O)n2C
inactive: growth inhibition [1] 1.26% | growth inhibition [2] -4.52% | viability increase [3] -4.75% | viability [4] 94.1% | viability [5] 95.7% | inhibition [6] 0.335% | RAM network inhibition [7] 1.2%

COc1ccc(Nc2nnc(Cc3ccc(Cl)cc3)c(=O)[nH]2)c(OC)c1
inactive: growth inhibition [1] -11.1% | growth inhibition [2] -13% | viability increase [3] 1.86% | viability [4] 100% | viability [5] 95.7% | inhibition [6] 1.89% | RAM network inhibition [7] 2.35%

COc1cc(C2C3=C(CC(c4ccco4)CC3=O)Nc3ccccc3N2C(C)=O)cc(OC)c1OC (configuration not stated)
inactive: growth inhibition [1] -0.74% | growth inhibition [2] 8.4% | viability increase [3] -3.38% | viability [4] 91.8% | viability [5] 89% | inhibition [6] 1.3% | RAM network inhibition [7] 6.7%

CCn1nc(C(=O)OCC(=O)c2ccc3c(c2)OCCO3)c2ccccc2c1=O
inactive: growth inhibition [1] -8.66% | growth inhibition [2] -8.03% | viability increase [3] -3.31% | viability [4] 89.9% | viability [5] 90.3% | inhibition [6] 1.78% | RAM network inhibition [7] 3.16%

COc1ccc(NC(=O)CSc2nnc(-c3ccccn3)n2N)cc1
inactive: growth inhibition [1] -5.41% | growth inhibition [2] 13.7% | viability increase [3] -0.74% | viability [4] 101% | viability [5] 97.3% | inhibition [6] 0.535% | RAM network inhibition [7] 4.82%

Cc1ccc(N2CCN(S(=O)(=O)c3ccc(F)cc3)CC2)c(C)c1
inactive: growth inhibition [1] -0.375% | growth inhibition [2] -15.2% | viability increase [3] -1.12% | viability [4] 66.6% | viability [5] 60.9% | inhibition [6] -0.44% | RAM network inhibition [7] 7.03%

COc1ccc(C(=O)N2CCN(c3ccc(C)cc3C)CC2)cc1OC
inactive: growth inhibition [1] -12.4% | growth inhibition [2] -0.18% | viability increase [3] 3.24% | viability [4] 72.9% | viability [5] 85.7% | inhibition [6] 1.66% | RAM network inhibition [7] 2.92%

O=C1CCc2cc(S(=O)(=O)NC(C(=O)NCc3cccnc3)c3ccccc3)ccc2N1 (configuration not stated)
inactive: growth inhibition [1] -5.88% | growth inhibition [2] 4.59% | viability increase [3] -2.98% | viability [4] 100% | viability [5] 98.3% | inhibition [6] -0.185% | RAM network inhibition [7] 3.79%

COC(=O)c1sc2ccccc2c1N
inactive: growth inhibition [1] 1.37% | growth inhibition [2] 27.7% | viability increase [3] -3.26% | viability [4] 101% | viability [5] 94.6% | inhibition [6] 0.515% | RAM network inhibition [7] 2.29%

O=C(CN1CCOc2ccccc21)NC1CCCCCCC1
inactive: growth inhibition [1] -14.2% | growth inhibition [2] 21.8% | viability increase [3] -5.54% | viability [4] 75.5% | viability [5] 78.2% | inhibition [6] 1.38% | RAM network inhibition [7] 0.83%

Cc1ccc(-c2nc(CS(=O)(=O)CC(=O)N3CCCCCC3)c(C)o2)cc1
inactive: growth inhibition [1] -2.76% | growth inhibition [2] 0.63% | viability increase [3] -1.22% | viability [4] 50% | viability [5] 70.6% | inhibition [6] 0.26% | RAM network inhibition [7] 4.22%

CC(NC(=O)Cc1ccccc1)c1nc2ccccc2[nH]1 (configuration not stated)
inactive: growth inhibition [1] -3.99% | growth inhibition [2] -1.91% | viability increase [3] -1.22% | viability [4] 108% | viability [5] 97.1% | inhibition [6] 0.08% | RAM network inhibition [7] 3.75%

CCOc1ccc(CCNC(=O)c2oc3c(c2C)-c2[nH]ncc2CC3)cc1OCC
inactive: growth inhibition [1] -11.9% | growth inhibition [2] -11.6% | viability increase [3] -2.93% | viability [4] 105% | viability [5] 92.7% | inhibition [6] 1.57% | RAM network inhibition [7] 9.8%

Cc1noc(C(=O)Nc2sc3c(c2C#N)CCC3)c1Cl
inactive: growth inhibition [1] -6.86% | growth inhibition [2] 2.54% | viability increase [3] -1.69% | viability [4] 65.8% | viability [5] 55.6% | inhibition [6] 1.84% | RAM network inhibition [7] 2.59%

O=C(OCCCCN1C(=O)c2ccccc2C1=O)c1ccc(S(=O)(=O)N2CCCC2)cc1
inactive: growth inhibition [1] -11.7% | growth inhibition [2] -0.405% | viability increase [3] 0.28% | viability [4] 101% | viability [5] 100% | inhibition [6] 1.85% | RAM network inhibition [7] 4.52%

CN(C)c1nc(Oc2ccc(/C=N/O)cc2)nc(N(C)C)n1
inactive: growth inhibition [1] -9.5% | growth inhibition [2] 4.05% | viability increase [3] -2.72% | viability [4] 101% | viability [5] 85.1% | inhibition [6] 1.58% | RAM network inhibition [7] 2.8%

COc1ccc(C2CC(c3c(Cl)cccc3Cl)n3nc(N)nc3N2)cc1 (configuration not stated)
inactive: growth inhibition [1] -6.17% | growth inhibition [2] 5.1% | viability increase [3] -1.64% | viability [4] 95.3% | viability [5] 88.1% | inhibition [6] 2.57% | RAM network inhibition [7] 6.67%

From PubChem BioAssay
